Screening data as filed in PubChem BioAssay.
DENV2 CPE rescue: inhibitors of DENV2 cytopathic effect, primary screen, cell-based, plate reader, single concentration. DENV2-infected cells, cytopathic effect rescue. CPE inhibition, % at 9.99 µM. actives 1.7% (n = 350,000); in the data active = CPE inhibition above about 20%, passing the limit was not always enough; inconclusive = no clear call, values can overlap the other calls; tested in BHK-21 cells
SIRT5 block: SIRT5 desuccinylase inhibitors, primary screen, biochemical, fluorescence imaging, single point, set 5. Purified SirT5, succinyl-peptide AMC, trypsin-coupled fluorescence. inhibition, % at 15 µM. actives 1.1% (n = 330,000). AID 652115, 2013; in the data active = inhibition above about 15%; inconclusive = no clear call, values can overlap the other calls
MLL AF4-AF9 inh: inhibitors of AF4 peptide binding to AF9, primary screen, biochemical, AlphaScreen, biotin-AF4 peptide, FLAG-AF9, single point; actives 0.47% (n = 350,000); inhibition, % at 10 µM; AID 651704, 2012; Protein AF-9 (Homo sapiens), P42568;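 active = every replicate reaching a set inhibition limit, whatever the replicate mean, cut at about 25% in these data; inconclusive = mean inhibition reaches that limit but some replicates miss it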
Target sequence (P42568 whole entry, looked up): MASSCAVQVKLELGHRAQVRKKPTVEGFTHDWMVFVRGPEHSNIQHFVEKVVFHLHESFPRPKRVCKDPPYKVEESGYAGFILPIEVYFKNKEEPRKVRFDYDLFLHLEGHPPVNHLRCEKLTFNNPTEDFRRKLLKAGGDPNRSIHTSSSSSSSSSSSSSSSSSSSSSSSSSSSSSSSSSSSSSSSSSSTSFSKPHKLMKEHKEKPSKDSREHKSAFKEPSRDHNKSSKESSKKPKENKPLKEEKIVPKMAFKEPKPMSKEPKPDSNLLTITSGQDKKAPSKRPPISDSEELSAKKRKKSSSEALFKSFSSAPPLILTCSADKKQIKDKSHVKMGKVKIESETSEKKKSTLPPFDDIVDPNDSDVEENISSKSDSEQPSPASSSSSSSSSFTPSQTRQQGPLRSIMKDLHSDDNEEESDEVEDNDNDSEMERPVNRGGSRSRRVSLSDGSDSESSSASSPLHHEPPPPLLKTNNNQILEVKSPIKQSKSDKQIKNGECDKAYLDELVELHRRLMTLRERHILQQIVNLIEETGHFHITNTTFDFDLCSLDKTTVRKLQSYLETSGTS
CaV13 ICDI inh: Primary screen for inhibitors of IQ motif and Ca2+-dependent inactivation inhibitor domain binding in CACNA1D, Förster resonance energy transfer in living cells, …; HEK cells, CFP/YFP FRET ICDI-IQ, plate reader, 10 min; percent FRET-ratio fall versus neutral wells; inhibition, % at 12.3 µM; actives 0.098% (n = 340,000);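 active = mean replicate inhibition of at least 30% and at least 1% of replicates passing that level; inconclusive = only one of the two criteria is met; inactive = neither criterion is met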
S100A4 MyoIIA: inhibitors of S100A4-myosin IIA peptide binding, primary screen, biochemical, fluorescence polarization, TAMRA-MyoIIA peptide. Protein S100-A4 (Homo sapiens), P26447. inhibition, % at 10.7 µM. actives 0.14% (n = 360,000). AID 652163, 2013;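 active = mean inhibition of at least 70% across replicates, with every replicate also reaching that level; inconclusive = mean inhibition reaches 70% but some replicates fall short; inactive = mean inhibition below 70%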
Target sequence (P26447 whole entry, looked up): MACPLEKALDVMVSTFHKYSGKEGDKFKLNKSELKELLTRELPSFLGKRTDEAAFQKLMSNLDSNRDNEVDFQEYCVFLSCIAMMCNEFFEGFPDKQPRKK
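Material: S100A4 monomer protein | Medium: HEPES pH 7.2 with CaCl2, KCl, NaCl, DTT, Triton | Reagent: Labelled myosin peptide probe, 5 nM | Doses: One dose per compound | Times: 5 min incubation before reading | Benchmarks: Neutral control DMSO, positive control TFP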
Of the large screens only hits and unclear results are named; the others gave an inactive call; ! = repeats disagree. In the library only some 2.7% were active in any assay of this set; here they are far more common.

COc1cc(NC(=S)N2CCN(Cc3ccccc3)CC2)cc(OC)c1	none (no result: DENV2 CPE rescue, SIRT5 block, MLL AF4-AF9 inh, S100A4 MyoIIA)
O=C(C[C@@H]1CC[C@@H]2[C@H](COC[C@H](O)CN2C(=O)Nc2ccc3c(c2)OCO3)O1)N1CCN(c2ccccc2)CC1	none (no result: CaV13 ICDI inh)
CCC(=O)N1[C@@H](CO)[C@@H](c2ccc(-c3cccc(OC)c3)cc2)C12CN(C(C)=O)C2	none (no result: CaV13 ICDI inh)
Cc1ccc(S(=O)(=O)N(CC(=O)NCc2ccc(F)cc2)C(=O)N2CCN(C)CC2)cc1	DENV2 CPE rescue 31.0
COCCNC(=O)C[C@@H]1C[C@H]2c3cc(NC(=O)Nc4ccc(OC)cc4)ccc3O[C@H]2[C@@H](CO)O1	DENV2 CPE rescue 114 (no result: CaV13 ICDI inh)
Cc1ncc([N+](=O)[O-])n1Cc1ccccc1	DENV2 CPE rescue 50.5
COc1cccc(-c2ccc([C@H]3[C@H]4CN(CC5CCOCC5)CCCCN4[C@H]3CO)cc2)c1	none (no result: CaV13 ICDI inh)
O=C(c1ccccc1F)N1CC(=O)N2[C@H](C1)[C@H](c1ccc(-c3cccnc3)cc1)[C@@H]2CO	none (no result: CaV13 ICDI inh)
CCS(=O)(=O)N1CCCCN2[C@H](CO)[C@H](c3ccc(C#CC(C)(C)O)cc3)[C@H]2C1	none (no result: CaV13 ICDI inh)
COc1ccccc1C(CC(=O)c1ccccc1)C(=O)c1ccccc1 (configuration not stated)	SIRT5 block 17.1
CN1CCN(/N=C/c2ccc(-c3ccc([N+](=O)[O-])cc3Cl)o2)CC1	MLL AF4-AF9 inh 35.7
C[C@H]1[C@H](c2ccccc2)C[C@@H](C(=O)O)C1(C)C	DENV2 CPE rescue 40.3 (no result: SIRT5 block)
C[C@H](CO)N1C[C@H](C)[C@@H](CN(C)S(=O)(=O)c2ccc(F)cc2)OCCCC[C@H](C)Oc2ccc(NC(=O)Nc3ccc4c(c3)OCO4)cc2C1=O	none (no result: CaV13 ICDI inh)
C[C@@H]1CN([C@@H](C)CO)C(=O)c2cccc(NC(=O)Nc3ccc(F)cc3)c2O[C@H]1CN(C)Cc1ccncc1	none (no result: CaV13 ICDI inh)
CCC(=O)N(C)C[C@@H]1Oc2cc(C#CC(C)C)ccc2S(=O)(=O)N([C@H](C)CO)C[C@H]1C	none (no result: CaV13 ICDI inh)
N#C[C@@H]1[C@H](c2ccc(-c3ccccc3F)cc2)[C@H](CO)N1C(=O)C1CC1	DENV2 CPE rescue 87.2 (no result: CaV13 ICDI inh)
ClC(CCN1CCN(Cc2ccccc2)CC1)c1ccccc1 (configuration not stated)	DENV2 CPE rescue 30.7
O=C(O)CCC(=O)Nc1ccc(-c2nc3ccc(C(=O)c4ccccc4)cc3[nH]2)cc1	SIRT5 block 34
COc1ccccc1N=Nc1ccc(O)c2ncccc12	MLL AF4-AF9 inh 72.4
N#C[C@H]1[C@H](c2ccc(-c3ccccc3F)cc2)[C@@H](CO)N1C(=O)C1CC1	DENV2 CPE rescue 30.0 (no result: SIRT5 block, CaV13 ICDI inh)
C[C@@H]1CN([C@@H](C)CO)C(=O)c2cccc(NC(=O)Nc3ccccc3)c2O[C@@H]1CN(C)S(=O)(=O)c1cn(C)cn1	none (no result: CaV13 ICDI inh)
O=C(OCc1ccccc1)c1ccc(NCc2cc(O)ccc2O)cc1	none (no result: SIRT5 block)
CCCNC(=O)C[C@@H]1CC[C@H]2[C@H](COc3ccc(NC(=O)c4cccc(OC)c4)cc3C(=O)N2C)O1	none (no result: CaV13 ICDI inh)
CCOC(=O)N1CCN(S(=O)(=O)c2c(C)nc3sccn3c2=O)CC1	none
CC(C)(C)OC(=O)N1CCC[C@H]1C(=O)N1CCC[C@H]1C(=O)NCc1ccc(F)cc1F	SIRT5 block 16.6
CC(=O)N1CC(=O)N2[C@H](CO)[C@@H](c3ccc(-c4ccc(C#N)cc4)cc3)[C@H]2C1	S100A4 MyoIIA 129.1 (no result: CaV13 ICDI inh)
[N-]=[N+]=NCc1ccccc1C[C@]1(C(N)=O)N=C(c2ccc(OCCCO)cc2)O[C@H]1c1ccccc1	DENV2 CPE rescue 25 (no result: CaV13 ICDI inh)
O=C(C1CCCCC1)N1CC2(C1)[C@H](c1ccccc1)[C@H](CO)N2C(=O)c1cccnc1	DENV2 CPE rescue 28 (no result: CaV13 ICDI inh)
CCOC(=O)N1CCC(NCCNC(=O)c2ccc(F)c(F)c2)CC1	DENV2 CPE rescue 21.1
Cc1ccc(C(=O)N/C(=C\c2ccc(-c3ccc(Br)cc3)o2)C(=O)NCCCN(C)C)cc1	MLL AF4-AF9 inh 25.1
C[C@@H]1CCCCO[C@@H](CN(C)C(=O)NC2CCCCC2)[C@@H](C)CN([C@@H](C)CO)C(=O)c2cc(NC(=O)Nc3cccc4ccccc34)ccc2O1	none (no result: CaV13 ICDI inh)
Cc1noc(C)c1NC(=O)Nc1ccc2c(c1)C(=O)N([C@H](C)CO)C[C@@H](C)[C@H](CN(C)Cc1ccccc1)O2	none (no result: CaV13 ICDI inh)
CCCCC[C@@H]1C=C(C(=O)O)[C@H](c2ccc3c(c2)OCO3)N1S(=O)(=O)c1ccc(C)cc1	DENV2 CPE rescue 31
COc1ccc2c3c(n(C)c2c1)[C@@H](CO)N(C(=O)C1CCCC1)CC31CCN(CC2CCCC2)CC1	none (no result: CaV13 ICDI inh)
CCCNC(=O)Nc1ccc2c(c1)OC[C@H](C)N(C(=O)CC)C[C@@H](C)[C@@H](OC)CN(C)C2=O	none (no result: CaV13 ICDI inh)
CC(C)NC(=O)Nc1ccc2c(c1)C(=O)N([C@H](C)CO)C[C@@H](C)[C@H](CN(C)Cc1ccc(C(=O)O)cc1)OCCCC[C@H](C)O2	none (no result: CaV13 ICDI inh)
CN1CCN(C(=O)C[C@@H]2CC[C@@H]3[C@H](COC[C@@H](O)CN3Cc3ccc4c(c3)OCO4)O2)CC1	DENV2 CPE rescue 100 (no result: CaV13 ICDI inh)
C[C@@H]1CCCCO[C@H](CN(C)C(=O)c2ccccc2)[C@H](C)CN([C@@H](C)CO)C(=O)c2cc(NC(=O)C3CCCCC3)ccc2O1	none (no result: CaV13 ICDI inh)
C[C@@H]1CN([C@H](C)CO)C(=O)c2cc(C#Cc3ccc(F)cc3)cnc2O[C@@H]1CN(C)C	DENV2 CPE rescue 81.1 (no result: CaV13 ICDI inh)
C[C@H](CO)N1C[C@H](C)[C@@H](CN(C)Cc2ccc(Oc3ccccc3)cc2)Oc2ccc(N(C)C)cc2CC1=O	MLL AF4-AF9 inh 71.7 (no result: CaV13 ICDI inh)
COc1cccc(-c2ccc3c(c2)[C@H]2[C@H](CCN2S(=O)(=O)c2ccccc2C)[C@H](CO)N3)c1	DENV2 CPE rescue 39 (no result: CaV13 ICDI inh)
COC(=O)CCN(Cc1ccc(OC)cc1OC)S(=O)(=O)c1ccccc1Br	none
CC(C)(C)CNC(=O)c1ccc2c(c1)S(=O)(=O)c1cc(Cl)ccc1C2=O	none (no result: SIRT5 block, MLL AF4-AF9 inh)
COc1ccc2c3c(n(C)c2c1)[C@H](CO)NCC31CCN(Cc2ccc(Cl)cc2)CC1	MLL AF4-AF9 inh 44.1 (no result: SIRT5 block, CaV13 ICDI inh, S100A4 MyoIIA)
C[C@@H]1CCCCO[C@H](CN(C)C(=O)Nc2ccc(F)cc2)[C@@H](C)CN([C@H](C)CO)C(=O)c2cc(NS(=O)(=O)c3ccc(F)cc3)ccc2O1	none (no result: SIRT5 block, MLL AF4-AF9 inh, CaV13 ICDI inh, S100A4 MyoIIA)
O=C(c1cccnc1)N1CC2(C1)[C@H](c1ccccc1)[C@H](CO)N2C(=O)C1CCC1	DENV2 CPE rescue 44 (no result: CaV13 ICDI inh)
CN(C)C(=O)c1cccc(-c2ccc([C@H]3[C@@H](CO)N4CCCCN(S(C)(=O)=O)C[C@@H]34)cc2)c1	SIRT5 block 40.8 (no result: CaV13 ICDI inh)
C[C@H](O)C#Cc1ccc([C@H]2[C@H](CO)N3CCCCN(CC4CC4)C[C@@H]23)cc1	none (no result: CaV13 ICDI inh)
C[C@H](CO)N1C[C@H](C)[C@@H](CN(C)C(=O)Nc2ccc(F)cc2)OCCCC[C@H](C)Oc2ccc(NS(=O)(=O)c3ccc(Cl)cc3)cc2C1=O	none (no result: CaV13 ICDI inh)
CSCCC(c1nc2ccccc2[nH]1)n1c(-c2ccc3ncccc3c2)nc2ccccc21 (configuration not stated)	none (no result: MLL AF4-AF9 inh)
